Screening data as filed in PubChem BioAssay.
A selection: hits, their analogues and other compounds. The true share with any hit is near 9.6%.
HCT116 bCat-KO – beta-catenin-lacking colon tumor cell growth suppression. viability, % at 10 µM. 140,000 tested, 1.5% active. HCT116 beta-catenin knockout viability, CellTiter-Glo, 60 h; hits give low values. AID 818;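 active means viability at or under a set limit, the compound median less 4 SD, cut at about 6% in these data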;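 further: 0% = Hyamine 1622 control at 20 µM and 100% = untreated cell control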
HCT116 PTEN-null – suppresses growth of cells with PTEN deletion; 140,000 tested, 1.2% active; AID 827; HCT116 PTEN-null viability, CellTiter-Glo, 60 h; hits give low values; viability, % at 10 µM;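 active means viability at or below a set limit, 4 SD under the median of all tested compounds, cut at about 3.7% in these data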;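 further: PTEN knockout HCT116 line with beta catenin targeted HCT116 as companion control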
PMI act satM6P – activators of human phosphomannose isomerase at near-saturating mannose 6-phosphate. P34949. coupled PMI enzyme assay, resazurin fluorescence, 20 min; hits give high values; 1 = untreated enzyme, 0 = substrate-free blank. activation factor at 20 µM. 190,000 tested, 0.34% active. AID 1216;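 active means activation factor of 2 or more at 20 µM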
Target sequence (P34949 whole entry, looked up): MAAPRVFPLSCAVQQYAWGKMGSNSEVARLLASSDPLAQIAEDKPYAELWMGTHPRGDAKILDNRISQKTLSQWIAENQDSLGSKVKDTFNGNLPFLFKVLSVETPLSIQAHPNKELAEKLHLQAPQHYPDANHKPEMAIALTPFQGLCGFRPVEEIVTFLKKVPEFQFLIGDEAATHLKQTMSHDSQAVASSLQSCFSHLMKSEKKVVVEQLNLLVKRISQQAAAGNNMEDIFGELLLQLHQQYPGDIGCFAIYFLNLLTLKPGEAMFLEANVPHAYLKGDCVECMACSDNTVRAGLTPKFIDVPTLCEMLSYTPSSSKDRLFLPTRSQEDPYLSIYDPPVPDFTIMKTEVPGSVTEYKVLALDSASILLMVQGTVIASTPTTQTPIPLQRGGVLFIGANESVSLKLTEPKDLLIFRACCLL
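Test system – human PMI in coupled enzyme assay · Timing – 20 min incubation at room temperature · Detection – Diaphorase-driven resazurin-to-resorufin fluorescence, excitation 544, emission 590 nm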
Lmaj promast – inhibitors of Leishmania major promastigote growth; Leishmania major promastigotes, resazurin fluorescence viability; inhibition, % at 10 µM; 200,000 tested, 9% active; AID 1063; in the data active means inhibition above about 50%;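 further: promastigotes grown with compound for 44 hours at 28 °C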
PMI activator – phosphomannose isomerase (human) activation; AID 1214; purified human PMI, coupled resazurin fluorescence, 20 min; hits give high values; 1 = vehicle control, 0 substrate-free wells; activation factor at 20 µM; 190,000 tested, 0.005% active;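 active means activation factor of 2 or more at 20 µM, relative to plate controls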
Numbers without * were called inactive.

Screening COc1ccc(/C=C/C(=O)NCCN2CCOCC2)cc1OC returned PMI act satM6P 0.9, Lmaj promast -3 and PMI activator 1.
Screening O=C(NCCCc1ccccc1)N1CCOCC1 returned PMI act satM6P 1, Lmaj promast -2 and PMI activator 1.1.
Screening NC(=O)c1ccc(NC(=O)COC(=O)/C=C/c2cn(-c3ccccc3)nc2-c2cccnc2)cc1 returned HCT116 bCat-KO 90, HCT116 PTEN-null 90, PMI act satM6P 1, Lmaj promast 51* and PMI activator 1.1.
For O=C(OCc1nc2ccc(Cl)cc2n1CCO)c1ccc(O)cc1 the results were HCT116 bCat-KO 89, HCT116 PTEN-null 94, PMI act satM6P 0.8, Lmaj promast 54* and PMI activator 0.8.
Screening CCCCN(C(=N)N1CCCCC1)c1nc(C)c([N+](=O)[O-])c(=O)[nH]1 returned HCT116 bCat-KO 95, HCT116 PTEN-null 97, PMI act satM6P 0.9, Lmaj promast -1 and PMI activator 0.9.
CCOC(=O)c1sc(-c2ccccc2)cc1NC(=O)Nc1ccc([N+](=O)[O-])cc1 was read as HCT116 bCat-KO 10, HCT116 PTEN-null 5, PMI act satM6P 1.1, Lmaj promast 85* and PMI activator 1.
Screening O=[N+]([O-])c1ccc(/C=N/Nc2nc(N3CCCCC3)nc(N3CCCCC3)n2)o1 returned HCT116 bCat-KO 64, HCT116 PTEN-null 67, PMI act satM6P 1.2, Lmaj promast 100* and PMI activator 1.
Screening O=[N+]([O-])c1cc(S(=O)(=O)NCCN2CCOCC2)ccc1Sc1nnnn1-c1ccccc1 returned HCT116 bCat-KO 8, HCT116 PTEN-null 8, PMI act satM6P 0.9, Lmaj promast 86* and PMI activator 1.
`CC(=O)Nc1ccc(N(C(=O)Cc2c[nH]c3ccccc23)C(C(=O)NC2CCCCC2)c2ccco2)cc1` (stereo not drawn) gave HCT116 bCat-KO 89, HCT116 PTEN-null 89, PMI act satM6P 1, Lmaj promast 60* and PMI activator 0.9.
`CCC1(C)Cc2nc3sc(C(=O)O)c(N)c3cc2CO1` (stereo not drawn) gave HCT116 bCat-KO 91, HCT116 PTEN-null 88, PMI act satM6P 2.2*, Lmaj promast -4 and PMI activator 1.5.
Screening COc1ccc(N(C(=O)C(C)C)S(=O)(=O)c2ccc3c(c2)n(C)c(=O)n3C)cc1 returned HCT116 bCat-KO 89, HCT116 PTEN-null 86, PMI act satM6P 1, Lmaj promast 0 and PMI activator 1.
For CCCCn1c(NC(=S)Nc2ccccc2)nc2ccccc21 the results were HCT116 bCat-KO 41, HCT116 PTEN-null 30, PMI act satM6P 0.9, Lmaj promast 80* and PMI activator 0.8.
Screening CC(Nc1cccnc1)=C(C#N)C#N returned PMI act satM6P 1, Lmaj promast -1 and PMI activator 1.
`C/C(CC1CC(COCCC(C)C)OC1=O)=N\NC(N)=S` (stereo not drawn) gave HCT116 bCat-KO 107, HCT116 PTEN-null 109, PMI act satM6P 1, Lmaj promast -4 and PMI activator 1.
Screening CC(C)[C@H](NC(=O)c1ccc(Cl)c([N+](=O)[O-])c1)C(=O)NCc1ccc(Cl)cc1Cl returned HCT116 bCat-KO 68, HCT116 PTEN-null 67, PMI act satM6P 0.9, Lmaj promast 53* and PMI activator 0.9.
Screening NC(=O)c1cc([N+](=O)[O-])cc2c1C=Cc1ccccc1O2 returned PMI act satM6P 1.1, Lmaj promast 90* and PMI activator 1.1.
Screening COc1ccc(CNC(=O)c2noc(C(C)C)c2[N+](=O)[O-])cc1 returned HCT116 bCat-KO 92, HCT116 PTEN-null 99, PMI act satM6P 1.1, Lmaj promast 54* and PMI activator 1.1.
CCCn1c(C)cc(C(=O)COC(=O)CN=C2NS(=O)(=O)c3ccccc32)c1C was read as HCT116 bCat-KO 100, HCT116 PTEN-null 95, PMI act satM6P 1, Lmaj promast 55* and PMI activator 1.
`CC(=O)CSc1nnc(Cc2ccc3c(c2)OCO3)o1` gave HCT116 bCat-KO 88, HCT116 PTEN-null 95, PMI act satM6P 1, Lmaj promast -4 and PMI activator 1.
`Cc1ccc(OCCCNC2CCCC2)cc1` gave HCT116 bCat-KO 82, HCT116 PTEN-null 79, PMI act satM6P 1.1, Lmaj promast 8 and PMI activator 1.
Screening O=C(CCc1nnc(CCC2CCCCC2)o1)NCc1ccon1 returned PMI act satM6P 1, Lmaj promast -1 and PMI activator 0.9.
Screening Brc1cc2c(cc1/C=N/Nc1nc(N3CCCCC3)nc(N3CCCCC3)n1)OCO2 returned PMI act satM6P 1, Lmaj promast 67* and PMI activator 1.
For Nc1nnc(-c2ccco2)s1 the results were HCT116 bCat-KO 95, HCT116 PTEN-null 94, PMI act satM6P 1.2, Lmaj promast -2 and PMI activator 1.1.
For O=S(=O)(NCc1ccco1)c1ccc(S(=O)(=O)N2CCCCC2)cc1 the results were HCT116 bCat-KO 96, HCT116 PTEN-null 102, PMI act satM6P 1, Lmaj promast 2 and PMI activator 1.
CC(=O)c1nn(-c2ccc(Br)cc2)cc1C(=O)c1ccccc1 was read as HCT116 bCat-KO 58, HCT116 PTEN-null 74, PMI act satM6P 1.2, Lmaj promast 20 and PMI activator 1.1.
For COc1cccc(OCCCN2CCN(S(=O)(=O)c3ccc(NC(C)=O)cc3)CC2)c1 the results were HCT116 bCat-KO 63, HCT116 PTEN-null 66, PMI act satM6P 1.1, Lmaj promast 68* and PMI activator 1.1.
Screening Cc1ccc(NCC(=O)Nc2ccc(Br)cc2)cc1F returned HCT116 bCat-KO 95, HCT116 PTEN-null 86, PMI act satM6P 1, Lmaj promast -2 and PMI activator 0.9.
`O=C(O)CCN1C(=O)/C(=C/c2cn(-c3ccccc3)nc2-c2cccs2)SC1=S` gave Lmaj promast -4.
Screening CC(=O)OCC(=O)Nc1ccccc1OC(F)F returned PMI act satM6P 1, Lmaj promast -4 and PMI activator 1.
CCOC(=O)c1cc2sc(C)cc2n1CC(=O)NCCc1ccccc1 was read as HCT116 bCat-KO 84, HCT116 PTEN-null 96, PMI act satM6P 0.9, Lmaj promast 5 and PMI activator 0.9.
`CCN(CC)c1ccc(-c2nn3c(-c4ccccc4OC)nnc3s2)cc1` gave HCT116 bCat-KO 3.3*, HCT116 PTEN-null 2.1*, PMI act satM6P 0.9, Lmaj promast 46 and PMI activator 0.9.
Screening COCCN(C(=O)CSc1nncn1-c1ccccc1)c1c(N)n(Cc2ccccc2)c(=O)[nH]c1=O returned HCT116 bCat-KO 96, HCT116 PTEN-null 100, PMI act satM6P 0.9, Lmaj promast 54* and PMI activator 0.9.
`CCS(=O)(=O)N1CCCC(C(=O)NCCN(C)Cc2ccccc2)C1` (stereo not drawn) gave HCT116 bCat-KO 94, HCT116 PTEN-null 102, PMI act satM6P 1, Lmaj promast 0 and PMI activator 1.
Cc1nc2ccc(NC(=O)c3ccc([N+](=O)[O-])cc3[N+](=O)[O-])cc2s1 was read as PMI act satM6P 1, Lmaj promast 100* and PMI activator 1.
Screening C/C(Cc1ccccc1)=N\NC(=O)CNC(=O)c1ccc(C(C)(C)C)cc1 returned HCT116 bCat-KO 95, HCT116 PTEN-null 97, PMI act satM6P 0.9, Lmaj promast -3 and PMI activator 0.9.
